Experimental data as given in ChEMBL document CHEMBL2311271 (Eur J Med Chem, 2013).

Assays:
Assay type in all cases: functional, cell-based
Bel-7402 = experiment: Cytotoxicity against human Bel7402 cells by MTT assay
Method in brief: (§1)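 Cells grown in RPMI-1640 with 10% fetal calf serum plus penicillin and streptomycin, 37 °C, 5% CO₂. Compounds in DMSO, final ≤2% (v/v), tested in 96-well cultures with MTT staining. IC₅₀ = concentration cutting optical density 50% versus untreated cells; three replicate wells per point; mean of three independent determinations.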

HepG2 = experiment: Cytotoxicity against human HepG2 cells by MTT assay; method in brief: as §1
BGC-823 = experiment: Cytotoxicity against human BGC823 cells by MTT assay; method in brief: as §1
769-P = experiment: Cytotoxicity against human 769-P cells by MTT assay; method in brief: as §1
HeLa = experiment: Cytotoxicity against human HeLa cells by MTT assay; method in brief: as §1
786-0 = experiment: Cytotoxicity against human 786-0 cells by MTT assay; method in brief: as §1
[1] = Cytotoxicity against human Blu-87 cells by MTT assay; method in brief: as §1
A549 = experiment: Cytotoxicity against human A549 cells by MTT assay; method in brief: as §1
A-375 = experiment: Cytotoxicity against human A375 cells by MTT assay; method in brief: as §1
HT-29 = experiment: Cytotoxicity against human HT-29 cells by MTT assay; method in brief: as §1
MCF7 = experiment: Cytotoxicity against human MCF7 cells by MTT assay; method in brief: as §1
U-251 = experiment: Cytotoxicity against human U251 cells by MTT assay; method in brief: as §1
CWR22R = experiment: Cytotoxicity against human 22Rv1 cells by MTT assay; method in brief: as §1
KB = experiment: Cytotoxicity against human KB cells by MTT assay; method in brief: as §1
SCaBER = experiment: Cytotoxicity against human SCaBER cells by MTT assay; method in brief: as §1
OS-RC-2 = experiment: Cytotoxicity against human OS-RC2 cells by MTT assay; method in brief: as §1

Row | SMILES | IC50 (Bel-7402) [µM] | IC50 (HepG2) [µM] | IC50 (BGC-823) [µM] | IC50 (769-P) [µM] | IC50 (HeLa) [µM] | IC50 (786-0) [µM] | IC50 [1] [µM] | IC50 (A549) [µM] | IC50 (A-375) [µM] | IC50 (HT-29) [µM] | IC50 (MCF7) [µM] | IC50 (U-251) [µM] | IC50 (CWR22R) [µM] | IC50 (KB) [µM] | IC50 (SCaBER) [µM] | IC50 (OS-RC-2) [µM]
1 | Cc1c2c(cc[n+]1Cc1ccccc1)c1ccc(OCCCc3ccccc3)cc1n2CC(C)C | 1.3 | 4 | 2.5 | 3.7 | 1.4 | 2.3 | 3.8 | < 1.5 | < 1.5 | 4.9 | 9.2 | 2.5 | 2.8 | < 1.5 | 3.6 | 3.5
2 | CCn1c2cc(OCc3ccccc3)ccc2c2cc[n+](Cc3ccccc3)c(C)c21 | 3.6 | 49.9 | 66.1 | 8.9 | 56.3 | 15.4 | 22.1 | 19.6 | 12.3 | 10.9 | 67.6 | 16.2 |  | 8.7 | 46.3 | 15.9
3 | CCCCCCCCCCOc1ccc2c3cc[n+](Cc4ccccc4)c(C)c3n(CC(C)C)c2c1 | 5.8 | 2.4 | 2 | < 1.5 | 1.6 | 1.9 | 3.2 | < 1.5 | < 1.5 | 1.7 | 1.8 | 1.5 | < 1.5 | < 1.5 | 7.8 | 4
4 | CCn1c2cc(OCc3ccccc3)ccc2c2ccnc(C)c21 | > 100 | 15.5 | 17.2 |  | > 100 |  |  |  |  |  | > 100 |  |  |  |  | 
5 | CCCCCCCCCCOc1ccc2c3ccnc(C)c3n(CC(C)C)c2c1 | > 100 | > 100 | 74.1 |  | 2 |  |  |  |  |  | > 100 |  |  |  |  | 
6 | CCCCOc1ccc2c3cc[n+](Cc4ccccc4)c(C)c3n(CCCc3ccccc3)c2c1 | 2.5 | 4.1 | 4.1 | 2.9 | 3.9 | 2.6 | 4.4 | < 1.5 | 1.5 | 3.4 | 3.8 | 3.7 | 3.4 | < 1.5 | 4.7 | 6.8
7 | CCCCOc1ccc2c3cc[n+](Cc4ccccc4)c(C)c3n(CC)c2c1 | 2.9 | 10 | 10.9 | 4.6 | 2.4 | 7.8 | 22.9 | 13 | 6.9 | 6.4 | 5.9 | 14.2 |  | < 1.7 | 21.8 | 8.8
8 | CCCCCCCCCCOc1ccc2c3ccnc(C)c3n(CC)c2c1 | > 100 | 14.1 | 15.2 |  | > 100 |  |  |  |  |  | 45.9 |  |  |  |  | 
9 | Cc1nccc2c3ccc(OCCCc4ccccc4)cc3n(CC(C)C)c12 | > 100 | 27.7 | 18.5 |  | 27.6 |  |  |  |  |  | 19.5 |  |  |  |  | 
10 | CCCCCCCCOc1ccc2c3cc[n+](Cc4ccccc4)c(C)c3n(CCCc3ccccc3)c2c1 |  |  |  | 1.8 |  | < 1.5 | 1.9 | 1.6 | < 1.5 | 3.4 |  | 2.9 | < 1.5 | < 1.5 | 6.1 | 1.7
11 | Cc1nccc2c3ccc(OCCCc4ccccc4)cc3n(CCCc3ccccc3)c12 | > 100 | 16.7 | 19.8 |  | > 100 |  |  |  |  |  | > 100 |  |  |  |  | 
12 | CCn1c2cc(OCc3c(F)c(F)c(F)c(F)c3F)ccc2c2ccnc(C)c21 | > 100 | > 100 | > 100 |  | > 100 |  |  |  |  |  | > 100 |  |  |  |  | 
13 | CCn1c2cc(OC(C)C)ccc2c2ccnc(C)c21 | 43.6 | 52.6 | 59.7 |  | 27.6 |  |  |  |  |  | > 100 |  |  |  |  | 
14 | CCCCn1c2cc(OCCCc3ccccc3)ccc2c2ccnc(C)c21 | > 100 | 15.6 | 13.8 | 21.3 | 24.7 | 12.9 | 26.9 | 28.1 | 21.5 | 51.2 | 16 | 29.9 | 40.5 | 41.6 | 20.3 | 
15 | CCCCOc1ccc2c3cc[n+](Cc4ccccc4)c(C)c3n(CC(C)C)c2c1 |  |  |  | 2.3 |  | 2.4 | 8.9 | 2.2 | 2.1 | 4 |  | 1.8 | < 1.6 | 6 | 9.7 | 5.8
16 | CCCCCCCCOc1ccc2c3ccnc(C)c3n(CCCC)c2c1 | > 100 | 13.6 | 15.4 |  | > 100 |  |  |  |  |  | 13.6 |  |  |  |  | 
